Measured values pooled from the literature.
Target: Carbonic anhydrase 2 (CA2, Homo sapiens, UniProt P00918)
Read-out: enzyme activity
Action: inhibitor

CCOC(=O)N1CCC(=C2c3ccc(Cl)cc3CCc3cccnc32)CC1 — IC50 (absorbance; pH 7.4): 13.1 µM
NS(=O)(=O)c1nnc(NC(=O)CCc2ccc(F)cc2)s1 — Ki (stopped-flow): 3.6 nM
OC(Cn1cncn1)(Cn1cncn1)c1ccc(F)cc1F — IC50 (absorbance; pH 7.4): 12.5 µM
COc1ccc2oc(=O)c(-c3csc(Nc4ccc(C(=O)O)cc4)n3)cc2c1 — IC50 (absorbance): 4.61 µM
OC1CCN(c2ccc(/C=N/NC(=S)Nc3cccc(Cl)c3Cl)cc2)CC1 — IC50 (absorbance): 0.267 µM
Cc1ccccc1C(=O)Nc1nnc(S(N)(=O)=O)s1 — Ki (stopped-flow): 25.6 nM
OC1CCN(c2ccc(/C=N/NC(=S)Nc3ccc(F)cc3)cc2)CC1 — IC50 (absorbance): 0.255 µM
NS(=O)(=O)c1nnc(NC(=O)CCC2CCCCO2)s1 (stereo not drawn) — Ki (stopped-flow): 0.84 nM
O=C(O)COCCN1CCN(C(c2ccccc2)c2ccc(Cl)cc2)CC1 (stereo not drawn) — IC50 (absorbance; pH 7.4): 15.2 µM
OC1CCN(c2ccc(/C=N/NC(=S)NCc3ccccc3)cc2)CC1 — IC50 (absorbance): 0.504 µM
NS(=O)(=O)c1cnc(NC(=O)CCc2ccccc2)s1 — Ki (stopped-flow): 98.7 nM
CN(C/C=C/C#CC(C)(C)C)Cc1cccc2ccccc12 — IC50 (absorbance; pH 7.4): 32.2 µM
Cc1ccc(CNC(=S)N/N=C/c2ccc(N3CCC(O)CC3)cc2)cc1 — IC50 (absorbance): 0.698 µM
Cn1cnc([N+](=O)[O-])c1Sc1ncnc2nc[nH]c12 — IC50 (absorbance; pH 7.4): 20.6 µM
NS(=O)(=O)c1ccc(Nc2nc(-c3cc4cc(Br)ccc4oc3=O)cs2)c(Br)c1 — IC50 (absorbance): 5.86 µM
